These results are taken from publication PMC9097201 (ACS Omega, 2022).

Data set [1] deals with human embryonic lungs (L132) cell lines. Kind of data set: Cell viability. It counts as cell-based. Particulars: L132 cells, 100 μM peptide, 4 h, absorbance 570 nm, triplicate.
Data set [2] relates to trypsin, chymotrypsin, and proteinase K. Kind of data set: Proteolytic stability assay. It counts as in vitro ADME. Particulars: reaction mixture post-incubation with enzyme cocktail, ESI-MS positive mode. The method in brief: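 Test compound (10 mM) was incubated with a 1:1:1 trypsin/chymotrypsin/proteinase K mixture (0.3 mg/mL) at 37 °C for 0–6 h. Enzymes were inactivated with an equal volume of acetonitrile containing 1% TFA for 15 min at 4 °C. The post-incubation reaction mixture was analysed by ESI-MS for intact peptide.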

Where a SMILES comes first, the peptide text is derived from it. [ ]: non-standard residue; d: D form. Nle = CCCC[C@H](N)C(=O)O; Dab = NCC[C@H](N)C(=O)O

For the compound `CCCC[C@H](NC(=O)[C@H](CCN)NC(=O)[C@H](CCN)NC(=O)[C@H](CCCC)NC(=O)[C@H](Cc1c[nH]c2ccccc12)NC(=O)[C@H](CCN)NC(=O)[C@@H](N)CCCC)C(N)=O` [P36, Nle-Dab-Trp-Nle-Dab-Dab-Nle-CONH2] (H-[Nle][Dab]W[Nle][Dab][Dab][Nle]-NH2), the “cell viability (MTT)” value in data set [1] is reported as approximately 90%. Further, the “chemical integrity after protease incubation (ESI-MS)” value in data set [2] was “contained only intact P36”.
